Results as given in ChEMBL document CHEMBL5252538, “β-Lactam analogues of combretastatin A-4 prevent metabolic inactivation by glucuronidation in chemoresistant HT-29 colon cancer cells” (Eur J Med Chem, 2017).
pIC50: −log10 of the molar value. Calls of active or inactive are those of the source. The calls are words filed in the database; no cut-off is given here.

Tests used:
[1] = tested on: HT-29; assay: Induction of cell cycle arrest in human HT-29 cells assessed as accumulation of cells in G2/M phase at 1 uM incubated for 24 to 72 hrs by RNase/PI staining based flow cytometry analysis; type: functional; conditions: time 24-72 hrs
[2] = tested on: HL-60; assay: Antiproliferative activity against […] human HL-60 cells assessed as inhibition of cell growth incubated for 72 hrs by alamar blue assay; type: functional, cell-based; conditions: HL-60, 72 h
Outline: (§1)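 Cells seeded 24 h before treatment (HL-60 4 × 10⁴, MCF-7 5 × 10³ per well), then given medium, vehicle (1% ethanol v/v) or serial dilutions (eight concentrations) for 72 h. Alamar Blue (10% v/v) added for 3–5 h at 37 °C in the dark, fluorescence read at ex 530/em 590 nm. Viability expressed relative to vehicle (100%), IC50 from dose–response curves; three experiments in triplicate.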

[3] = tested on: HT-29; assay: Induction of cell cycle arrest in human HT-29 cells assessed as accumulation of cells at G0/G1 phase at 1 uM incubated for 24 hrs in presence of 2,3-bis(amino((2aminophenyl)thio)methylene)succinonitrile by RAase A/PI staining based flow cytometry analysis (reference value: 57%); type: functional
[4] = tested on: HT-29; assay: Induction of cell cycle arrest in human HT-29 cells assessed as accumulation of cells in sub-G1 phase at 1 uM incubated for 72 hrs by RNase/PI staining based flow cytometry analysis (reference value: 6%); type: functional
[5] = tested on: HT-29; assay: Induction of cell cycle arrest in human HT-29 cells assessed as accumulation of cells at G2/M phase at 1 uM incubated for 24 hrs by RAase A/PI staining based flow cytometry analysis (reference value: 16%); type: functional
[6] = tested on: HT-29; assay: Induction of cell cycle arrest in human HT-29 cells assessed as accumulation of cells at G0/G1 phase at 1 uM incubated for 24 hrs by RAase A/PI staining based flow cytometry analysis (reference value: 57%); type: functional
[7] = tested on: MCF7; assay: Antiproliferative activity against […] human MCF7 cells assessed as inhibition of cell growth incubated for 72 hrs by alamar blue assay; type: functional, cell-based; conditions: MCF7, 72 h; outline: as §1
[8] = tested on: HT-29; assay: Antiproliferative activity against combretastatin A-4 resistant human HT-29 cells assessed as inhibition of cell growth incubated for 72 hrs by SRB assay; type: functional, cell-based; conditions: HT-29, 72 h
Outline: (§2)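 HT-29 (DMEM Glutamax, 10% FBS) seeded at 1 × 10⁴ cells/well, treated after 24 h with vehicle (1% ethanol v/v) or serial dilutions (eight concentrations) for 72 h; viability measured by sulforhodamine B protocol. Percent viability relative to vehicle control, IC50 from dose–response curves; mean of three experiments in triplicate.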

[9] = tested on: HT-29; assay: Induction of cell cycle arrest in human HT-29 cells assessed as accumulation of cells at G2/M phase at 1 uM incubated for 24 hrs in presence of 2,3-bis(amino((2-aminophenyl)thio)methylene)succinonitrile by RAase A/PI staining based flow cytometry analysis (reference value: 16%); type: functional
[10] = molecular target: T1, Tubulin (Homo sapiens) (UniProt P68371+Q9H4B7+P0DPH7+P68366+Q13509+Q71U36+P04350+Q3ZCM7+P07437+P68363+Q9BQE3+Q6PEY2+Q13885+Q9BVA1+Q9BUF5); assay: Induction of microtubule disruption in human HT-29 cells assessed as effect on microtubule organization at 1 uM incubated for 16 hrs by immunofluorescence based confocal microscopic analysis; type: cell-based
[11] = molecular target: T1, Tubulin (Homo sapiens); assay: Induction of microtubule disruption in human HT-29 cells assessed as complete loss of microtubule structure incubated for 16 hrs by immunofluorescence based confocal microscopic analysis; type: cell-based
Outline: (§3)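 Fixed in 4% paraformaldehyde, permeabilised in 0.5% Triton X-100, blocked in 5% BSA, stained with anti-α-tubulin-FITC (DM1A, 1:100, 2 h) and Alexa Fluor 488, DAPI counterstain; confocal imaging, three occasions.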

[12] = tested on: HT-29; assay: Induction of cell cycle arrest in human HT-29 cells assessed as accumulation of cells in sub-G1 phase at 0.5 uM incubated for 72 hrs by RNase/PI staining based flow cytometry analysis (reference value: 6%); type: functional
Outline: (§4)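 HT-29 treated with vehicle (0.1% ethanol v/v) or compound at 0.5 µM for 24, 48 and 72 h. Adherent plus detached cells collected, fixed overnight in ice-cold 70% ethanol at −20 °C, stained with PI (50 µg/mL) plus RNase A (50 µg/mL) 30 min at 37 °C. 10,000 cells analysed by flow cytometry at 488 nm; sub-G1, G0/G1, G2/M gated on DNA content; mean of three experiments.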

[13] = tested on: HT-29; assay: Induction of cell cycle arrest in human HT-29 cells assessed as reduction in cells in G0 phase at 0.5 uM incubated for 72 hrs by RNase/PI staining based flow cytometry analysis; type: functional; outline: as §4
[14] = tested on: HT-29; assay: Induction of cell cycle arrest in human HT-29 cells assessed as accumulation of cells at G2/M phase at 0.5 uM incubated for 72 hrs by RNase/PI staining based flow cytometry analysis relative to control; type: functional; outline: as §4
[15] = tested on: HT-29; assay: Induction of cell cycle arrest in human HT-29 cells assessed as reduction in cells in S phase at 0.5 uM incubated for 72 hrs by RNase/PI staining based flow cytometry analysis; type: functional; outline: as §4
[16] = molecular target: T1, Tubulin (Homo sapiens); assay: Induction of microtubule disruption in human HT-29 cells assessed as appearance of multiple micronucleus incubated for 16 hrs by immunofluorescence based confocal microscopic analysis; type: cell-based; outline: as §3
[17] = molecular target: Tubulin (Bos taurus) (UniProt Q6B856+Q862L2+Q862F3); assay: Inhibition of bovine tubulin polymerisation assessed as fold reduction in Vmax at 10 uM measured every 30 secs for 30 mins by spectrophotometric method relative to control; type: protein assay
[18] = molecular target: T2, Tubulin beta (Homo sapiens) (UniProt P68371+Q9H4B7+Q13509+P04350+Q3ZCM7+P07437+Q13885+Q9BVA1+Q9BUF5+A6NNZ2); assay: Binding affinity to colchicine binding site of beta-tubulin in human HT-29 cells assessed as inhibition of beta-tubulin-EBI adduct formation at 10 uM pretreated for 2 hrs followed by EBI addition and measured after 1.5 hrs by Western blot analysis; type: cell-based; conditions: time 3.5 hrs
Outline: (§5)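 Cells seeded at 5 × 10⁴/well, grown overnight, treated with vehicle (0.1% ethanol v/v) or compound (10 µM) for 2 h, then EBI (100 µM) added for 1.5 h. Cells washed with ice-cold PBS, lysed in Laemmli buffer, run on SDS-PAGE, blotted and probed for β-tubulin to detect the faster-migrating β-tubulin–EBI adduct; GAPDH reprobe for loading; three independent experiments.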

[19] = Stability in phosphate buffer at pH 9 assessed as half life at 30 ug/ml measured for 24 hrs by analytical HPLC analysis; type: physicochemical; conditions: dose 30 µg/ml
[20] = tested on: HT-29; assay: Induction of apoptosis in human HT-29 cells assessed as decrease in Mcl-1 protein expression at 0.1 to 1 uM incubated for 48 hrs by Western blot analysis; type: functional, cell-based; conditions: dose 0.1-1 µM
Outline: (§6)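 HT-29 seeded at 1 × 10⁵ cells per T25 flask; left untreated, given vehicle (0.1% EtOH v/v) or compound at 0.1 or 1 µM for 48 h. Whole-cell lysates in RIPA with protease/phosphatase inhibitors, equal protein (BCA) on 12% SDS-PAGE, PVDF; probed for Mcl-1, PARP, Bax (1:1000), HRP secondary, ECL detection, GAPDH loading control; three independent occasions.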

[21] = molecular target: T1, Tubulin (Homo sapiens); assay: Induction of microtubule disruption in human MCF7 cells assessed as depolymerization of microtubules at 0.5 uM incubated for 16 hrs by immunofluorescence based confocal microscopic analysis; type: cell-based
Outline: (§7)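 MCF-7 seeded at 1 × 10⁵ cells/mL on chamber slides, treated 16 h with vehicle (1% ethanol v/v), CA-4 (0.1 µM) or compounds (0.5 µM). Paraformaldehyde fixation (4%, 20 min), Triton X-100 permeabilisation, BSA block, anti-α-tubulin-FITC (DM1A) plus Alexa Fluor 488, DAPI mounting; confocal imaging with identical settings per experiment; three independent occasions.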

[22] = tested on: HT-29; assay: Induction of apoptosis in human HT-29 cells assessed as upregulation of Bax protein expression at 0.1 to 1 uM incubated for 48 hrs by Western blot analysis; type: functional, cell-based; conditions: dose 0.1-1 µM; outline: as §6
[23] = Stability in phosphate buffer at pH 4 assessed as half life at 30 ug/ml measured for 24 hrs by analytical HPLC analysis; type: physicochemical; conditions: dose 30 µg/ml
[24] = molecular target: T1, Tubulin (Homo sapiens); assay: Induction of microtubule disruption in human HT-29 cells assessed as complete loss of microtubule structure at 0.5 uM incubated for 16 hrs by immunofluorescence based confocal microscopic analysis; type: cell-based; outline: as §3
[25] = tested on: HT-29; assay: Antiproliferative activity against human HT-29 cells assessed as inhibition of cell growth incubated for 72 hrs by SRB assay; type: functional; outline: as §2
[26] = tested on: HL-60; assay: Antiproliferative activity against human HL-60 cells assessed as inhibition of cell growth incubated for 72 hrs by SRB assay; type: functional
[27] = molecular target: T1, Tubulin (Homo sapiens); assay: Induction of microtubule disruption in human MCF7 cells assessed as inhibition of microtubule formation at 0.5 uM incubated for 16 hrs by immunofluorescence based confocal microscopic analysis; type: cell-based; outline: as §7
[28] = molecular target: T2, Tubulin beta (Homo sapiens); assay: Binding affinity to colchicine binding site of beta-tubulin in human MCF7 cells assessed as inhibition of beta-tubulin-EBI adduct formation at 10 uM pretreated for 2 hrs followed by EBI addition and measured after 1.5 hrs by Western blot analysis; type: cell-based; conditions: time 3.5 hrs; outline: as §5
[29] = molecular target: T1, Tubulin (Homo sapiens); assay: Induction of microtubule disruption in human HT-29 cells assessed as appearance of multiple micronucleus at 0.5 uM incubated for 16 hrs by immunofluorescence based confocal microscopic analysis; type: cell-based; outline: as §3
[30] = tested on: MCF7; assay: Induction of cell cycle arrest in human MCF7 cells assessed as accumulation of cells at sub-G1 phase at 0.5 uM incubated for 72 hrs by RNase/PI staining based flow cytometry analysis (reference value: 4%); type: functional
[31] = tested on: MCF7; assay: Induction of cell cycle arrest in human MCF7 cells assessed as accumulation of cells at G2/M phase at 0.5 uM incubated for 24 hrs by RNase/PI staining based flow cytometry analysis (reference value: 24%); type: functional
[32] = tested on: Panel NCI-60 (60 carcinoma cell lines); assay: Antiproliferative activity against human panel NCI-60 (60 carcinoma cell lines) assessed as inhibition of cell growth at 10 uM incubated for 72 hrs by SRB assay; type: functional, cell-based
[33] = Stability in phosphate buffer at pH 7.4 assessed as half life at 30 ug/ml measured for 24 hrs by analytical HPLC analysis; type: physicochemical; conditions: dose 30 µg/ml
[34] = tested on: MCF7; assay: Antiproliferative activity against human MCF7 cells assessed as inhibition of cell growth incubated for 72 hrs by SRB assay; type: functional
[35] = tested on: HT-29; assay: Induction of apoptosis in human HT-29 cells assessed as increase in PARP cleavage at 0.1 uM incubated for 48 hrs by Western blot analysis; type: functional, cell-based; outline: as §6
[36] = molecular target: T1, Tubulin (Homo sapiens); assay: Induction of microtubule disruption in human MCF7 cells assessed as shrunken spindle shaped microtubule formation at 0.5 uM incubated for 16 hrs by immunofluorescence based confocal microscopic analysis; type: cell-based; outline: as §7
[37] = tested on: Panel NCI-60 (60 carcinoma cell lines); assay: Antiproliferative activity against human panel NCI-60 (60 carcinoma cell lines) incubated for 72 hrs by SRB assay; type: functional; conditions: read-out: LC50 (the source's name)

| SMILES | pIC50 [2] | pIC50 [7] | pIC50 [8] | Activity [12] [%] | Activity [13] | Activity [14] [%] | Activity [15] | fold change (FC) [17] | half-life at 30 ug/ml [19] [h] | Activity [20] | Activity [21] | Activity [22] | half-life at 30 ug/ml [23] [h] | GI50 [25] [nM] | GI50 [26] [nM] | Activity [27] | Activity [30] [%] | Activity [31] [%] | inhibition [32] | half-life at 30 ug/ml [33] [h] | further results |
| --- | --- | --- | --- | --- | --- | --- | --- | --- | --- | --- | --- | --- | --- | --- | --- | --- | --- | --- | --- | --- | --- |
| COc1ccc(C2C(c3ccccc3)C(=O)N2c2cc(OC)c(OC)c(OC)c2)cc1O (mixture of isomers) | 8.70 | 8.40 | 6.37 | – | – | – | – | – | – | – | – | – | – | – | – | – | – | – | – | – | Activity [1]: inactive; Activity [3]: 26%; Activity [4]: 5%; Activity [5]: 16%; Activity [6]: 60%; Activity [9]: 58%; Activity [10]: inactive |
| COc1ccc(C2C(c3ccccc3)C(=O)N2c2cc(OC)c(OC)c(OC)c2)cc1 (mixture of isomers) | 7.62 | 7.82 | 7.66 | 19 | Active | 50 | Active | – | – | – | – | – | – | – | – | – | – | – | – | – | Activity [11]: Active; Activity [16]: Active |
| COc1cc(N2C(=O)C(O)C2c2ccc(SC)cc2)cc(OC)c1OC (racemic) | 7.82 | 8.30 | 7.82 | 15 | Active | 68 | Active | 3.5 | 16 | Active | Active | Active | 16 | < 10 | < 10 | Active | 12 | 70 | Active | > 24 | inhibition [18]: Active; Activity [24]: Active; inhibition [28]: Active; Activity [29]: Active; GI50 [34]: < 10 nM; Activity [35]: Active; Activity [36]: Active; CC50 [37]: > 100000 nM |
| COc1cc(N2C(=O)C(c3ccccc3)C2c2ccc(SC)cc2)cc(OC)c1OC (racemic) | 7.23 | 7.19 | 7.25 | – | – | – | – | 3.4 | 8 | Active | Active | Active | 10 | 32 | 23 | Active | 11 | 65 | Active | 15 | GI50 [34]: 35 nM; Activity [35]: Active; Activity [36]: Active; CC50 [37]: > 100000 nM |
